Results filed as inconclusive are left out. Activity calls are given as the source filed them.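 Rule for the calls: active = luminescence cut by more than half of the full-inhibition control window in a dose series; inconclusive = no clear call, values can overlap the other calls; inactive = signal rising instead of falling, or the rest.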
Tested on: proteasome chymotrypsin-like activity (human)
Assay: inhibition of cellular proteasome chymotrypsin-like cleavage – cell-based, U2OS, luminescence, dry powder, set 4, counter-screen for HIF pathway activator project, dose response (AID 493236)
Details: U2OS cells, Proteasome-Glo chymotrypsin luminescence; series mostly up to 38 µM
How it was run: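 System: U2OS cells. Input: 2,500 U2OS cells per well. Compound dosing: 8-point threefold dilution series, source stock top 16.5 mM. Timing: 24 h plating, 4 h compound, 2 h reagent. Technique: Proteasome-Glo luminescence. Evaluation: percent activity relative to MG132 and DMSO. Controls: MG132 (1 µM) and DMSO. Repeats: each compound tested in duplicate.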

Compound | outcome
Oc1ccc(CN2CCC3CCCCC3C2)c2cccnc12 (configuration not stated) | inactive
N#CC1(c2ccccc2)CCN(Cc2ccc(O)c3ncccc23)CC1 | inactive
